# Test results reported in ChEMBL document CHEMBL1139504, “Discovery of the first potent, selective 5-hydroxytryptamine1D receptor antagonist” (J Med Chem, 2005).
# Columns and labels:
# [1] = molecular target: T1, 5-hydroxytryptamine receptor 1B (Homo sapiens, UniProt P28222); experiment: Displacement of [3H]5-HT from human 5-hydroxytryptamine 1B receptor expressed in CHO cells; assay type: cell-based
# How it was run: (§1)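 Radioligand displacement binding on membranes of cloned human receptors. Each determination lies within 0.3 log units of the mean.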
# [2] = molecular target: T2, 5-hydroxytryptamine receptor 1A (Homo sapiens, UniProt P08908); experiment: Displacement of [3H]WAY-100635 from human 5-hydroxytryptamine 1A receptor expressed in CHO cells; assay type: cell-based; how it was run: as §1
# T2 sequence (P08908 whole entry): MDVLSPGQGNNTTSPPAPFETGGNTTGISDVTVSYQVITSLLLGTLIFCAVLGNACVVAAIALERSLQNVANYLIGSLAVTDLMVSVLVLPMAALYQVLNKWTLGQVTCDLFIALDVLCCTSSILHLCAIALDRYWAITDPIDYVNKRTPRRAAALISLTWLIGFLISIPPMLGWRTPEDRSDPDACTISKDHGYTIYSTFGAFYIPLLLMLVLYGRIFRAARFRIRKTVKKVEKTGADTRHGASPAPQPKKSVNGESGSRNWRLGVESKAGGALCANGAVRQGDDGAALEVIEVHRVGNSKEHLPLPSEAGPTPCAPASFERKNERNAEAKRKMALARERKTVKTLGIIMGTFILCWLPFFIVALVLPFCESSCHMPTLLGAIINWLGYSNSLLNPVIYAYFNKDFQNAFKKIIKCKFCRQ
# [3] = molecular target: Serotonin 1 receptors; 5-HT1B & 5-HT1D (Homo sapiens) (UniProt P28222+P28221); experiment: Selectivity for human 5-hydroxytryptamine 1D receptor over 5-hydroxytryptamine 1B receptor; assay type: protein assay
# [4] = molecular target: T3, 5-hydroxytryptamine receptor 1D (Homo sapiens, UniProt P28221); experiment: Displacement of [3H]5-HT from human 5-hydroxytryptamine 1D receptor expressed in CHO cells; assay type: cell-based; how it was run: as §1
# [5] = molecular target: Sodium-dependent serotonin transporter (Rattus norvegicus, UniProt P31652); experiment: Inhibition of [3H]5-HT binding to serotonin transporter in rat cortical synaptosomes; assay type: subcellular, Brain
# How it was run: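 Radioligand binding to serotonin transporter in rat cortical synaptosomes. Each determination lies within 0.3 log units of the mean.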
# [6] = molecular target: T4, 5-hydroxytryptamine receptor 1A (Homo sapiens) (UniProt P08908)
# T4 sequence (whole entry): T2 sequence (P08908 whole entry)
# [7] = molecular target: T1, 5-hydroxytryptamine receptor 1B
# [8] = molecular target: T3, 5-hydroxytryptamine receptor 1D
# [9] = molecular target: T5, 5-hydroxytryptamine receptor 2C (Homo sapiens, UniProt P28335); experiment: Binding affinity for human 5-hydroxytryptamine 2C receptor
# T5 sequence (P28335 whole entry): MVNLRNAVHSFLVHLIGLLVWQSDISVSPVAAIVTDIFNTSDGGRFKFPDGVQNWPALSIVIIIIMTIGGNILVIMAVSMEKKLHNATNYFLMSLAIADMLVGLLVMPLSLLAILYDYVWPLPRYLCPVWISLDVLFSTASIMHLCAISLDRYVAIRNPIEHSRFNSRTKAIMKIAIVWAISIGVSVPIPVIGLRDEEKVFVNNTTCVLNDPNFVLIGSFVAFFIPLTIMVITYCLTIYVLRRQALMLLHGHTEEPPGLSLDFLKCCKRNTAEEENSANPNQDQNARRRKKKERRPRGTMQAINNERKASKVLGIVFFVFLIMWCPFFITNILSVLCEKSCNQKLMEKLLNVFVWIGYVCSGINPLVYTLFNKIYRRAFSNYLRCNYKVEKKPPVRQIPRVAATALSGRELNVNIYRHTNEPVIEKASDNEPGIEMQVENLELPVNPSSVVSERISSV
# How it was run: (§2)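 Radioligand displacement binding on cloned human receptors. Each determination lies within 0.3 log units of the mean.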
# [10] = molecular target: 5-hydroxytryptamine receptor 2A (Homo sapiens, UniProt P28223); experiment: Binding affinity for human 5-hydroxytryptamine 2A receptor; how it was run: as §2
# [11] = molecular target: T6, 5-hydroxytryptamine receptor 1F (Homo sapiens, UniProt P30939); experiment: Binding affinity for human 5-hydroxytryptamine 1F receptor
# T6 sequence (P30939 whole entry): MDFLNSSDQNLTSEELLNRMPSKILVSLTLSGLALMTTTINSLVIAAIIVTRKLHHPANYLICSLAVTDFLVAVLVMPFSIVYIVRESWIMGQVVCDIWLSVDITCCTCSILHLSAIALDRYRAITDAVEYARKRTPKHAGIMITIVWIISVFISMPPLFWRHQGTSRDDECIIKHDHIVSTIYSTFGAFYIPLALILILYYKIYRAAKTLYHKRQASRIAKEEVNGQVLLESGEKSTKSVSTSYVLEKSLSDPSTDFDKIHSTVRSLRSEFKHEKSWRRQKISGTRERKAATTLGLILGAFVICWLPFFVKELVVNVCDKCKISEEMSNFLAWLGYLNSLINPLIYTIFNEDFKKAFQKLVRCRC
# [12] = molecular target: T7, Alpha-1B adrenergic receptor (Homo sapiens, UniProt P35368); experiment: Binding affinity for human alpha-1B adrenergic receptor
# T7 sequence (P35368 whole entry): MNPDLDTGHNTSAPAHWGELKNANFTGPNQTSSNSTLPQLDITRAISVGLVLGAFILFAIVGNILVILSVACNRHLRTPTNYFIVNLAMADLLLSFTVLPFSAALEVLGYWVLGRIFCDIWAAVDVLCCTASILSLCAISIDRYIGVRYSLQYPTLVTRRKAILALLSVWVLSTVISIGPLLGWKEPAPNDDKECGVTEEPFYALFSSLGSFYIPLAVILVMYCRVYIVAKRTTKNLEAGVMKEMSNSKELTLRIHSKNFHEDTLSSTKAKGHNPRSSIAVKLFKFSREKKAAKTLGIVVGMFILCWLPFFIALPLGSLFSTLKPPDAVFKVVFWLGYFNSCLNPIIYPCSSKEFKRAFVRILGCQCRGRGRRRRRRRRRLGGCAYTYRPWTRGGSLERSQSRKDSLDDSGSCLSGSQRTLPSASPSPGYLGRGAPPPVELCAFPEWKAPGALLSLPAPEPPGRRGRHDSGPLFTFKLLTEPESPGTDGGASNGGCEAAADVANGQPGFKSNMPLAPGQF
# [13] = molecular target: D(3) dopamine receptor (Homo sapiens, UniProt P35462); experiment: Binding affinity for human dopamine receptor D3
# [14] = molecular target: 5-hydroxytryptamine receptor 1E (Homo sapiens, UniProt P28566); experiment: Binding affinity for human 5-hydroxytryptamine 1E receptor
# [15] = molecular target: T4, 5-hydroxytryptamine receptor 1A (Homo sapiens); experiment: Intrinsic activity for human 5-hydroxytryptamine 1A receptor in [35S]GTP-gamma-S, assay; […]; assay type: functional
# How it was run: (§3)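 [35S]GTPγS binding in recombinant cells with high receptor density expressing the human receptor. Ten-point half-log serial dilution gives the concentration–response. Intrinsic activity is expressed relative to the maximal response of the endogenous agonist 5-HT.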
# [16] = molecular target: 5-hydroxytryptamine receptor 7 (Homo sapiens, UniProt P34969); experiment: Binding affinity for human 5-hydroxytryptamine 7 receptor
# [17] = molecular target: 5-hydroxytryptamine receptor 2B (Homo sapiens, UniProt P41595); experiment: Binding affinity for human 5-hydroxytryptamine 2B receptor
# [18] = molecular target: 5-hydroxytryptamine receptor 4 (Homo sapiens, UniProt Q13639); experiment: Binding affinity for human 5-hydroxytryptamine 4 receptor
# [19] = molecular target: T8, D(4) dopamine receptor (Homo sapiens, UniProt P21917); experiment: Binding affinity for human dopamine receptor D4
# T8 sequence (P21917 whole entry): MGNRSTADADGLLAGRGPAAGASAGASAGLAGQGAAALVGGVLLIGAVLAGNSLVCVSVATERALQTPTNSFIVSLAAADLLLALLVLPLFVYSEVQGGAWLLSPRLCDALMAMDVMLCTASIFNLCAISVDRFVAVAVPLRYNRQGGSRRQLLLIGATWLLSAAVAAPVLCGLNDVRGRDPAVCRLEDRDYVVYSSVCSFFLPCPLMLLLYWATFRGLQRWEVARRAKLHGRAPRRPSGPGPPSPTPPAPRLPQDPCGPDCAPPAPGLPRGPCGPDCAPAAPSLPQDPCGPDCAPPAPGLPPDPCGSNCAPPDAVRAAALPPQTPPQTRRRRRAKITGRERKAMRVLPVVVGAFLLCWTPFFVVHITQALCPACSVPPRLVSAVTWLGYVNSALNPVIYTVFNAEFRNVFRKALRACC
# [20] = molecular target: D(2) dopamine receptor (Homo sapiens, UniProt P14416); experiment: Binding affinity for human dopamine receptor D2
# [21] = molecular target: 5-hydroxytryptamine receptor 5A (Homo sapiens, UniProt P47898); experiment: Binding affinity for human 5-hydroxytryptamine 5A receptor; how it was run: as §2
# [22] = molecular target: T1, 5-hydroxytryptamine receptor 1B; experiment: Intrinsic activity for human 5-hydroxytryptamine 1B receptor in [35S]GTP-gamma-S, assay; assay type: functional; how it was run: as §3
# [23] = molecular target: T3, 5-hydroxytryptamine receptor 1D; remark: listed apart in the source
# [24] = molecular target: Beta-2 adrenergic receptor (Homo sapiens, UniProt P07550); experiment: Binding affinity for human beta-2 adrenergic receptor
# [25] = molecular target: 5-hydroxytryptamine receptor 6 (Homo sapiens, UniProt P50406); experiment: Binding affinity for human 5-hydroxytryptamine 6 receptor
# [26] = molecular target: T3, 5-hydroxytryptamine receptor 1D; experiment: Intrinsic activity for human 5-hydroxytryptamine 1D receptor in [35S]GTP-gamma-S, assay; assay type: functional; how it was run: as §3
# [27] = molecular target: T4, 5-hydroxytryptamine receptor 1A (Homo sapiens); experiment: Intrinsic activity for human 5-hydroxytryptamine 1A receptor in [35S]GTP-gamma-S, assay; assay type: functional; how it was run: as §3
# Chain of Sodium-dependent serotonin transporter (P31652 whole entry): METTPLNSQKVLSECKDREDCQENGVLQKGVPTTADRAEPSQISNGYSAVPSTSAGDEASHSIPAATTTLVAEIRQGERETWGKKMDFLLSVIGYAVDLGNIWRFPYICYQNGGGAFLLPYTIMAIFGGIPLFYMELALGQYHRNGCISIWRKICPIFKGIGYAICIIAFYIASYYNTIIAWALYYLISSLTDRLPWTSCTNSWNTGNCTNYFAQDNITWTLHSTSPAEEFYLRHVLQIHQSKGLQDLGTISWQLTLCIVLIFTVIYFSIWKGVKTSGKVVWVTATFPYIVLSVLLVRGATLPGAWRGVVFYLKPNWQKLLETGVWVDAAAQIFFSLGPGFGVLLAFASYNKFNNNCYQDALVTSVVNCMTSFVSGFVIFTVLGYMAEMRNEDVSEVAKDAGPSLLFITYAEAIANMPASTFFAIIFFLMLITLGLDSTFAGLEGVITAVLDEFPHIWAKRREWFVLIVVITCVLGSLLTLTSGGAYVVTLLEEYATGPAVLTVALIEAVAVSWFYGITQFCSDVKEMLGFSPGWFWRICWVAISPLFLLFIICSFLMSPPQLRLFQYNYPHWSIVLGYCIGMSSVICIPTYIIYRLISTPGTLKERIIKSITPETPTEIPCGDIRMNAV
# T3 sequence (P28221 whole entry): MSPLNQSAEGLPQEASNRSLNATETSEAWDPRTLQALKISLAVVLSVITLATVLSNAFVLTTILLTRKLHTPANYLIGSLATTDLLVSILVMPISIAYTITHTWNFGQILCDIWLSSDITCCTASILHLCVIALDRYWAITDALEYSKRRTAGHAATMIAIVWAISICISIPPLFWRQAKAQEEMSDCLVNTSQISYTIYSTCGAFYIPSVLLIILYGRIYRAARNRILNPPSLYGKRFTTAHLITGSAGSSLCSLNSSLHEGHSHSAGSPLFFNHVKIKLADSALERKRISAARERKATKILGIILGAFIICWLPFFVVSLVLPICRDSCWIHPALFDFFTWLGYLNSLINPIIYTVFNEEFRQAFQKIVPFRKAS
# T1 sequence (P28222 whole entry): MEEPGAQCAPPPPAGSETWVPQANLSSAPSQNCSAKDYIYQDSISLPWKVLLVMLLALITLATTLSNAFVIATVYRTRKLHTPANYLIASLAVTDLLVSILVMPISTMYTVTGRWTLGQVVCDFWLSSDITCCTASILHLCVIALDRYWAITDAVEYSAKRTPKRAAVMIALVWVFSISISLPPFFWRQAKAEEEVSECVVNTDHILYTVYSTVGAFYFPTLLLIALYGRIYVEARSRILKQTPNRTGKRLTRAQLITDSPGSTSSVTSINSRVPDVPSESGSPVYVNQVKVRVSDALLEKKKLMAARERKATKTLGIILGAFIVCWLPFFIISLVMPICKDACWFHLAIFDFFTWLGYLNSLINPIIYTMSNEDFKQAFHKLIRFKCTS
# Chain of 5-hydroxytryptamine receptor 7 (P34969 whole entry): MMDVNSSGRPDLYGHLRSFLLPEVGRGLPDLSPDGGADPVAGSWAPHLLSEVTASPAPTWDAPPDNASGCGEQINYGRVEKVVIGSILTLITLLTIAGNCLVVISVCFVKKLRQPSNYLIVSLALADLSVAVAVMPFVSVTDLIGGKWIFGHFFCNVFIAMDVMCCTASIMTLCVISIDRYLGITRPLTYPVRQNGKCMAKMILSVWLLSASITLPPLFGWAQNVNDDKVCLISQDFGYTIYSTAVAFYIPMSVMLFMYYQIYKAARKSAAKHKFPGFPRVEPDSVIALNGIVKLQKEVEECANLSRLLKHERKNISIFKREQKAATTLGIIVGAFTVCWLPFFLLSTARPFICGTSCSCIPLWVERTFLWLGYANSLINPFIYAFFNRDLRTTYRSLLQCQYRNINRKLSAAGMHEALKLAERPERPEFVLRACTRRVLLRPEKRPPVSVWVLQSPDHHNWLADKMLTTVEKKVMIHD
# Chain of D(3) dopamine receptor (P35462 whole entry): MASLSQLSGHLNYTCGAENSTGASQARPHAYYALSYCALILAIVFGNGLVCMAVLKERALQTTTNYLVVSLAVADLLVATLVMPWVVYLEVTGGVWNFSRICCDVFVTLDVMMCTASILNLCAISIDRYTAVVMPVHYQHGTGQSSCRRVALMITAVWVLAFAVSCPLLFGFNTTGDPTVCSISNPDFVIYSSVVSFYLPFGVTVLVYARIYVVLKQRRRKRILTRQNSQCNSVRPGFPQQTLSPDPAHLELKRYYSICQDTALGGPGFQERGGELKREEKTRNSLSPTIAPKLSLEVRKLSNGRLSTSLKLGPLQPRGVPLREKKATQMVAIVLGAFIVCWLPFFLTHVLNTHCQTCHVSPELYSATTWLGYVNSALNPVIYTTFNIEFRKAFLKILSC
# Chain of 5-hydroxytryptamine receptor 2A (P28223 whole entry): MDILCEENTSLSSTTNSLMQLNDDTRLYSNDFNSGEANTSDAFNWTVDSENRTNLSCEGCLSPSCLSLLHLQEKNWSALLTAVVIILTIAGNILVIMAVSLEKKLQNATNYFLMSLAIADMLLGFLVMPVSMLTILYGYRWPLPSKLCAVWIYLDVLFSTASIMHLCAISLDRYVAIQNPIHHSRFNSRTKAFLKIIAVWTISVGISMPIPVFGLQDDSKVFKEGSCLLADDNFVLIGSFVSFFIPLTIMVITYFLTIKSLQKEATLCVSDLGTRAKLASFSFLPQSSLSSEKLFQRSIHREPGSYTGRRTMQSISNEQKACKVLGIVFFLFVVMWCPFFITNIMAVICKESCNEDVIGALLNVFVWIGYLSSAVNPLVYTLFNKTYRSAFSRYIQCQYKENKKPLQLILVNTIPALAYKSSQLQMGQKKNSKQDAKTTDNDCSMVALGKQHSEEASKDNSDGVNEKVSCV
# Chain of Beta-2 adrenergic receptor (P07550 whole entry): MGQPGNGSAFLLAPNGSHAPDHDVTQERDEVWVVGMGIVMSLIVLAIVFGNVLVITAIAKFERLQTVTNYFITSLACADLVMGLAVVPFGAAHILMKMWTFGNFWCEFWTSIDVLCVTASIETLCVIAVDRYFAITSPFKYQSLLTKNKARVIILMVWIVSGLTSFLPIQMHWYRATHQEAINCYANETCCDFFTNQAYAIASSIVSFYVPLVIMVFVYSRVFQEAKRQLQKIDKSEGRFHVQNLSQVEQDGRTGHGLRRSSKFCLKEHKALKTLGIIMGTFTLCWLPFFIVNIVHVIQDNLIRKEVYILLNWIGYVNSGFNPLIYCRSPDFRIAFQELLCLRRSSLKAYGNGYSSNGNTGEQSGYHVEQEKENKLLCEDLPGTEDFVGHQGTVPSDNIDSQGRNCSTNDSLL
# Chain of D(2) dopamine receptor (P14416 whole entry): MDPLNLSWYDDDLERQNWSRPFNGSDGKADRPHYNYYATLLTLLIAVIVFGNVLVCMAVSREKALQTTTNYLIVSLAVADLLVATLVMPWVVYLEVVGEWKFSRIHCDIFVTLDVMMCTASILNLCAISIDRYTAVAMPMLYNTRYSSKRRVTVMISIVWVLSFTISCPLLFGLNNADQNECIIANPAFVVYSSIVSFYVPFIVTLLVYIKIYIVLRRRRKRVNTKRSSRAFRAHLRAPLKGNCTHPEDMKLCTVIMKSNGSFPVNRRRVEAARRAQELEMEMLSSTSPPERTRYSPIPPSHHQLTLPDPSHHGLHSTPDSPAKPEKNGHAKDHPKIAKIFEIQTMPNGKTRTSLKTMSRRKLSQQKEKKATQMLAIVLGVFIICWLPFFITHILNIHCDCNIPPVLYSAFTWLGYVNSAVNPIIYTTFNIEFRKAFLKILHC
# Chain of 5-hydroxytryptamine receptor 1E (P28566 whole entry): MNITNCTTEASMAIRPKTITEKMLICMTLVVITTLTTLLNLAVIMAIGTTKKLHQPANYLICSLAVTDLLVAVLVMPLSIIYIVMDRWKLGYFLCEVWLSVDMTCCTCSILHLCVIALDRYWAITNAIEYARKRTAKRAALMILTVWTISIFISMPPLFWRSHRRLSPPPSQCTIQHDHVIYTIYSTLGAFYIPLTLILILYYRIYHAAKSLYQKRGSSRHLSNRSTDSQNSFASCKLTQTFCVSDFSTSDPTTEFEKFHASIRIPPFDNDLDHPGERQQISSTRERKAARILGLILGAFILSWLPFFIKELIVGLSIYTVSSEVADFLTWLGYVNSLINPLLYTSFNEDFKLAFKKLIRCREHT
# Chain of 5-hydroxytryptamine receptor 6 (P50406 whole entry): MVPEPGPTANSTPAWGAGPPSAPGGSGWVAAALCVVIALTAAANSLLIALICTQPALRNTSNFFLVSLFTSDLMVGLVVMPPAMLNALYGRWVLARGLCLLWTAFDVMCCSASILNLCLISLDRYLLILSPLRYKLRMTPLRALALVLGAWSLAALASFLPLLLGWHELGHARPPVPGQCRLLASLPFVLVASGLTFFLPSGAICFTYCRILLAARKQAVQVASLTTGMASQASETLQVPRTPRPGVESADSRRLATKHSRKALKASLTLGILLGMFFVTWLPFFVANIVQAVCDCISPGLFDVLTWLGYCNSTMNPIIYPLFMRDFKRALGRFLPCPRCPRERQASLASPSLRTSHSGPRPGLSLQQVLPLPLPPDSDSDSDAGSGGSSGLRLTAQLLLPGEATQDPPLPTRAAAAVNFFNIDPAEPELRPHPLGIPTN
# Chain of 5-hydroxytryptamine receptor 5A (P47898 whole entry): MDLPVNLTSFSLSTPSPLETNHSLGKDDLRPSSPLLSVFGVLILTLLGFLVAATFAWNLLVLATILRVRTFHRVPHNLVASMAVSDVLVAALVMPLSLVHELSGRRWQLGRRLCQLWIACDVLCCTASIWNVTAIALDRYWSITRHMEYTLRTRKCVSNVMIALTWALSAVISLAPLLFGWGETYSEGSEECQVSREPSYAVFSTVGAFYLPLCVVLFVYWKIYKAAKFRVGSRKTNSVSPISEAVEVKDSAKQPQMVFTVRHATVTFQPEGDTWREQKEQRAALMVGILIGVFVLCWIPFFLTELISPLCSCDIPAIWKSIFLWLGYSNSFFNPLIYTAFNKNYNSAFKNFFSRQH
SMILES,Ki [1],Ki [2],Selectivity [3],Ki [4],Ki [5],further results
Cc1ccc2c(OCCN3CCN(Cc4ccc(C)c([N+](=O)[O-])c4)CC3)cccc2n1,79.4 nM,39.8 nM,40,2 nM,50.1 nM,
Cc1ccc2c(OCCN3CCN(Cc4c(Cl)cccc4Cl)CC3)cccc2n1,> 10000 nM,> 10000 nM,,> 10000 nM,1260 nM,
Cc1ccc2c(OCCN3CCN(Cc4ccc(O)c([N+](=O)[O-])c4)CC3)cccc2n1,398 nM,794 nM,40,10 nM,1000 nM,
Cc1ccc2c(OCCN3CCN(Cc4ccc5c(c4)NC(=O)CO5)CC3)cccc2n1,100 nM,63.1 nM,10,10 nM,25.1 nM,
Cc1ccc2c(OCCN3CCC(Cc4ccc5c(c4)NC(=O)CO5)CC3)cccc2n1,,,,1.58 nM,,
NCCc1c[nH]c2ccc(O)cc12,,,,,,IA [6]: 1; IA [7]: 1; IA [8]: 1
Cc1ccc2c(OCCN3CCN(Cc4cccc5ncccc45)CC3)cccc2n1,251 nM,398 nM,100,2.51 nM,,
Cc1ccc2c(OCCN3CCN(Cc4cccc5cccnc45)CC3)cccc2n1,200 nM,316 nM,251,0.794 nM,316 nM,Ki [9]: 3160 nM; Ki [10]: > 2510 nM; Ki [11]: 2000 nM; Ki [12]: 1000 nM; Ki [13]: 1000 nM; Ki [14]: > 10000 nM; IA [15]: 0; Ki [16]: 501 nM; Ki [17]: 1260 nM; Ki [18]: > 5010 nM; Ki [19]: > 10000 nM; Ki [20]: 3160 nM; Ki [21]: 3160 nM; IA [22]: 0.3; IA [23]: 0; Ki [24]: 2000 nM; Ki [25]: > 10000 nM
Cc1ccc2c(OCCN3CCN(Cc4cccc5[nH]cnc45)CC3)cccc2n1,63.1 nM,158 nM,251,0.251 nM,794 nM,IA [15]: 0; IA [22]: 0.3; IA [26]: 0.5
Cc1ccc2c(OCCN3CCN(Cc4ccc(O)c(N)c4)CC3)cccc2n1,251 nM,> 1260 nM,158,1.58 nM,,
Cc1ccc2c(OCCN3CCN(Cc4cc(Cl)ccc4Cl)CC3)cccc2n1,631 nM,79.4 nM,158,3.98 nM,1260 nM,
COc1ccc(CN2CCN(CCOc3cccc4nc(C)ccc34)CC2)cc1[N+](=O)[O-],316 nM,398 nM,16,20 nM,,
CN1CCN(c2cc3c(cc2Cl)CCN3C(=O)Nc2ccc(-c3ccncc3)c3ccccc23)CC1,,,,,,IA [27]: 0.44
Cc1ccc2c(OCCN3CCN(Cc4ccc(F)c([N+](=O)[O-])c4)CC3)cccc2n1,251 nM,501 nM,32,7.94 nM,316 nM,
Cc1ccc2c(OCCN3CCN(Cc4ccc(Cl)c([N+](=O)[O-])c4)CC3)cccc2n1,200 nM,63.1 nM,40,5.01 nM,200 nM,
Cc1ccc2c(OCCN3CCN(Cc4ccc5[nH]ccc5c4)CC3)cccc2n1,158 nM,1000 nM,50,3.16 nM,,
Cc1ccc2c(OCCN3CCN(Cc4cccc5cc[nH]c45)CC3)cccc2n1,398 nM,398 nM,126,3.16 nM,398 nM,IA [15]: 0; IA [22]: 0.1; IA [26]: 0.5
COc1ccc(NC(=O)c2ccc(-c3ccc(-c4noc(C)n4)cc3C)cc2)cc1N1CCN(C)CC1,,,,,,IA [22]: 0.47; IA [26]: 0.86
Cc1ccc2c(OCCN3CCN(Cc4ccc(Cl)c(Cl)c4)CC3)cccc2n1,2000 nM,> 10000 nM,1,2510 nM,501 nM,
Cc1ccc2c(OCCN3CCN(Cc4cccc5ncncc45)CC3)cccc2n1,316 nM,398 nM,126,2.51 nM,,
